Laboratory results from ChEMBL document CHEMBL1629614, “Inhibition of methionyl-tRNA synthetase by REP8839 and effects of resistance mutations on enzyme activity” (Antimicrob Agents Chemother, 2009).

Tests used:
Staphylococcus aureus [1] = experiment: Ratio of Kcat to Km for Staphylococcus aureus MetRS in presence of ATP
Summary of the method: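 Purified recombinant S. aureus MetRS (30 nM) was assayed by ATP:PPi exchange at 30°C in Tris pH 8.0 with Mg acetate, KCl and DTT. [32P]PPi was matched to ATP, and ATP or methionine was varied. Time points from 1 to 10 min were quenched with EDTA, separated by PEI-cellulose TLC and read by phosphorimager. Initial rates were fitted to Michaelis-Menten.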

Staphylococcus aureus [2] = experiment: Ratio of Kcat to Km for Staphylococcus aureus MetRS in presence of methionine
Staphylococcus aureus [3] = experiment: Activity of […] by scintillation proximity assay in presence of tRNA
Staphylococcus aureus [4] = experiment: Ratio of Kcat to Km for Staphylococcus aureus MetRS in presence of tRNA
Staphylococcus aureus [5] = experiment: Activity of Staphylococcus aureus MetRS by ATP:PPi exchange assay in presence of methionine
Summary of the method: (§1)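 Purified S. aureus MetRS (wild type or mutant; E. coli-expressed, ammonium sulfate cut, anion exchange) at 30 nM. ATP:PPi exchange at 30°C in 100 mM Tris-HCl pH 8.0, 5–10 mM Mg acetate, 80 mM KCl, 2.5 mM DTT, [32P]PPi plus cold PPi equal to ATP. Quenched with EDTA over 1–10 min, PEI-cellulose TLC, phosphorimager. Initial velocities versus varied ATP or methionine fit to Michaelis-Menten.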

Streptococcus pneumoniae [6] = experiment: Activity of Streptococcus pneumoniae MetRS1 by ATP:PPi exchange assay in presence of methionine
Homo sapiens [7] = species on record: Homo sapiens; experiment: Activity of human mitochondrial MetRS by ATP:PPi exchange assay in presence of methionine
Escherichia coli [8] = experiment: Activity of Escherichia coli MetRS by ATP:PPi exchange assay in presence of methionine
Staphylococcus aureus [9] = experiment: Activity of Staphylococcus aureus MetRS by ATP:PPi exchange assay in presence of ATP; summary of the method: as §1
Streptococcus pneumoniae [10] = experiment: Activity of Streptococcus pneumoniae MetRS1 by ATP:PPi exchange assay in presence of ATP
Homo sapiens [11] = species on record: Homo sapiens; experiment: Activity of human mitochondrial MetRS by ATP:PPi exchange assay in presence of ATP
Escherichia coli [12] = experiment: Activity of Escherichia coli MetRS by ATP:PPi exchange assay in presence of ATP
[13] = test system: C=C(F)c1sc(CNCCCNc2cc(=O)c3ccccc3[nH]2)c(C)c1Br; experiment: Activity of Bacillus stearothermophilus MetRS by ATP:PPi exchange assay in presence of methionine; conditions: Geobacillus stearothermophilus
[14] = test system: C=C(F)c1sc(CNCCCNc2cc(=O)c3ccccc3[nH]2)c(C)c1Br; experiment: Activity of Bacillus stearothermophilus MetRS by ATP:PPi exchange assay in presence of ATP; conditions: Geobacillus stearothermophilus

Methionine--tRNA ligase (Geobacillus stearothermophilus), P23920, sequence (P23920 whole entry): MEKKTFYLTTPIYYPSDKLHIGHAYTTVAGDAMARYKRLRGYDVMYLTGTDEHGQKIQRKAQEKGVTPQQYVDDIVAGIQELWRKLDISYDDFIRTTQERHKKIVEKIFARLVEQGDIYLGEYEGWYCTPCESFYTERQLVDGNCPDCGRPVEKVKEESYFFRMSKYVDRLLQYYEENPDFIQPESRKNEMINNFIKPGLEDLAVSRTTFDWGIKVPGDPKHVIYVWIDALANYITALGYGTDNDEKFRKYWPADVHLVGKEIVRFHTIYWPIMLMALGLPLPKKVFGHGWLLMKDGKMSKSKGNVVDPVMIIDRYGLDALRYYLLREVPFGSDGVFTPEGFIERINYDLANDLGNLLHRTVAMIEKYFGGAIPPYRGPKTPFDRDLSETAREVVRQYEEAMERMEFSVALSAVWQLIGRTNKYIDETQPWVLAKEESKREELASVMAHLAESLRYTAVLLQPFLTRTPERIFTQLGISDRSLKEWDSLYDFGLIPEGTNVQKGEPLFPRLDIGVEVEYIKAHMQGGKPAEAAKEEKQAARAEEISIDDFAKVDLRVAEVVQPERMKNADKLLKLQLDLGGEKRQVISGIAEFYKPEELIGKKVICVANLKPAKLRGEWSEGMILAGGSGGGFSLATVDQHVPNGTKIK

| Molecule | kcat/Km (Staphylococcus aureus [1]) [M⁻¹ s⁻¹] | kcat/Km (Staphylococcus aureus [2]) [M⁻¹ s⁻¹] | Km (Staphylococcus aureus [3]) [µM] | kcat (Staphylococcus aureus [3]) [s⁻¹] | kcat/Km (Staphylococcus aureus [4]) [M⁻¹ s⁻¹] | Km (Staphylococcus aureus [5]) [µM] | Km (Streptococcus pneumoniae [6]) [µM] | Km (Homo sapiens [7]) [µM] | Km (Escherichia coli [8]) [µM] | Km (Staphylococcus aureus [9]) [µM] | Km (Streptococcus pneumoniae [10]) [µM] | Km (Homo sapiens [11]) [µM] | Km (Escherichia coli [12]) [µM] | Km [13] [µM] | Km [14] [µM] |
| --- | --- | --- | --- | --- | --- | --- | --- | --- | --- | --- | --- | --- | --- | --- | --- |
| C=C(F)c1sc(CNCCCNc2cc(=O)c3ccccc3[nH]2)c(C)c1Br | 50000 | 250000 | 1 | 0.49 | 490000 | 100 | 53 | 20 | 20 | 500 | 514 | 85 | 20 |  |  |
| Methionine--tRNA ligase (Geobacillus stearothermophilus), P23920 |  |  |  |  |  |  |  |  |  |  |  |  |  | 6 | 1 |
